According to ChEMBL document CHEMBL4270628, “Design, synthesis, and evaluation of cystargolide-based β-lactones as potent proteasome inhibitors” (Eur J Med Chem, 2018):
Calls of active or inactive are those of the source. The rule behind the calls is not given here.

Experiments:
[1] = target: T1, Proteasome Macropain subunit MB1 (Homo sapiens, UniProt P28074); assay: Inhibition of 20S proteasome beta5 subunit in human Jurkat cell lysate using Suc-LLVY-AMC as substrate pretreated for 30 mins followed by substrate addition and measured after 60 mins by fluorescence assay
T1 sequence (P28074 whole entry): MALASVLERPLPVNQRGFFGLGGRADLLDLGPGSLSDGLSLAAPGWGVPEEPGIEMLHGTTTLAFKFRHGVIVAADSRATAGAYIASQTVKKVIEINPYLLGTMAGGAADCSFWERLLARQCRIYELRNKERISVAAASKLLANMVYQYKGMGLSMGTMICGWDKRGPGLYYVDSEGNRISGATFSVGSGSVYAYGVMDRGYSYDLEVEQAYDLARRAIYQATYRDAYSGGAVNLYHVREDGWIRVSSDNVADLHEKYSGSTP
Summary of the method: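 Lysate was preincubated with compound 30 min at 37 °C. 100 μM substrate solution was added: Suc-LLVY-AMC for β5, Suc-RLR-AMC for β2. IC50 by nonlinear regression, ±SD.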

MCF7 = assay: Cytotoxicity against human MCF7 cells after 48 hrs by MTT assay; format: functional, cell-based; settings: MCF7, 48 h
Summary of the method: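 MCF7 cells plated at 4*10⁴ cells/mL and left overnight to adhere, then exposed to a concentration series for 48 h, with DMSO vehicle, untreated cells, and 100 μM phenylarsine oxide as controls. MTT (5 mg/mL stock in PBS) was added for 2 h at 37 °C. Formazan was dissolved in DMSO and OD read at 490 nm. The best three of quadruplicate wells were used; IC50 from nonlinear regression on normalized data, ±SD.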

MDA-MB-231 = assay: Cytotoxicity against human MDA-MB-231 cells after 48 hrs by MTT assay; format: functional, cell-based; settings: MDA-MB-231, 48 h
Summary of the method: (§1)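 MTT viability after 48 h exposure to a concentration series; MDA-MB-231 seeded at 4*10⁴ cells/mL and adhered overnight, RPMI 8226 at 4*10⁵ cells/mL and dosed immediately. MTT (5 mg/mL in PBS) added, 2 h at 37 °C; formazan dissolved in DMSO (MDA-MB-231) or DMF/SDS pH<4 (RPMI 8226); OD 490 nm.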

RPMI-8226 = assay: Cytotoxicity against human RPMI8226 cells after 48 hrs by MTT assay; format: functional, cell-based; settings: RPMI-8226, 48 h; summary of the method: as §1
[2] = target: T2, Proteasome Macropain subunit MB1 (Homo sapiens) (UniProt P28074); assay: Inhibition of 20S proteasome beta5 subunit in human MCF7 cells using Suc-LLVY-AMC as substrate pretreated for 1 hr followed by compound washout and cell lysis prior to substrate addition measured after 1 hr by fluorescence assay; format: cell-based
T2 sequence (whole entry): T1 sequence (P28074 whole entry)
Summary of the method: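 Adherent MCF7 (500,000 cells/mL, overnight, ~100% confluent) dosed 1 h at 37 °C, 5% CO₂; washed twice with PBS, lysed in HEPES/Triton buffer on ice 1 h; 15 min at 37 °C, then 100 μM Suc-LLVY-AMC 1 h at 37 °C; ex 360/em 480 nm. IC50 from best three of four biological replicates per concentration.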

[3] = target: T3, Proteasome subunit beta type-1 (Saccharomyces cerevisiae (strain ATCC 204508 / S288c) (Baker's yeast), UniProt P38624); assay: Inhibition of yeast 20S proteasome beta1 subunit using fluorescent substrate pretreated for 30 mins followed by substrate addition and measured after 60 mins by fluorescence assay
T3 sequence (P38624 whole entry): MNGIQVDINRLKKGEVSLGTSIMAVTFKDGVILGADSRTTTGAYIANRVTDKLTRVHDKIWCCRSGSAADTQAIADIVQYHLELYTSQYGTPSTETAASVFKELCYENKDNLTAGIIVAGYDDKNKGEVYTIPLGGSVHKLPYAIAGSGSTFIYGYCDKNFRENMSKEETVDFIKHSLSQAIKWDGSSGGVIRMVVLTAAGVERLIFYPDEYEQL

[4] = target: T4, Proteasome subunit beta type-2 (Saccharomyces cerevisiae (strain ATCC 204508 / S288c) (Baker's yeast), UniProt P25043); assay: Inhibition of yeast 20S proteasome beta2 subunit using SUC-RLR-AMC as substrate pretreated for 30 mins followed by substrate addition and measured after 60 mins by fluorescence assay
T4 sequence (P25043 whole entry): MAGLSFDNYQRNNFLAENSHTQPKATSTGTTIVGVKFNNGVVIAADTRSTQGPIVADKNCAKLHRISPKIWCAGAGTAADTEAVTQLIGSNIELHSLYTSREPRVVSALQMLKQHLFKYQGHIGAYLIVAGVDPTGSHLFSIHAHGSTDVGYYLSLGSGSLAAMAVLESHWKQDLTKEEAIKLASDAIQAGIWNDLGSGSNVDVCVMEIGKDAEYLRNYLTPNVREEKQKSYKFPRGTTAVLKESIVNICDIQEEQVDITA
Summary of the method: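 Fluorogenic substrate was then added (100 μM Suc-RLR-AMC solution for β2) and incubated 60 min at 37 °C; cleavage read at ex 360/em 480 nm. IC50 from nonlinear regression on normalized data, ±SD.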

[5] = Inhibition of yeast 20S proteasome beta5 subunit using Suc-LLVY-AMC as substrate pretreated for 30 mins followed by substrate addition and measured after 60 mins by fluorescence assay; set-up: species or system Saccharomyces cerevisiae
Summary of the method: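 Purified yeast 20S proteasome at 8 μg/mL preincubated with compound 30 min at 37 °C; then 100 μM Suc-LLVY-AMC for 60 min at 37 °C; cleaved-AMC fluorescence ex 360/em 480 nm. IC50 by nonlinear regression on normalized data, confirmed in at least technical triplicate, reported ± SD.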

[6] = target: T5, Proteasome subunit beta type-8 (Homo sapiens, UniProt P28062); assay: Inhibition of human immunoproteasome beta5 subunit using Suc-LLVY-AMC as substrate pretreated for 30 mins followed by substrate addition and measured after 60 mins by fluorescence assay
T5 sequence (P28062 whole entry): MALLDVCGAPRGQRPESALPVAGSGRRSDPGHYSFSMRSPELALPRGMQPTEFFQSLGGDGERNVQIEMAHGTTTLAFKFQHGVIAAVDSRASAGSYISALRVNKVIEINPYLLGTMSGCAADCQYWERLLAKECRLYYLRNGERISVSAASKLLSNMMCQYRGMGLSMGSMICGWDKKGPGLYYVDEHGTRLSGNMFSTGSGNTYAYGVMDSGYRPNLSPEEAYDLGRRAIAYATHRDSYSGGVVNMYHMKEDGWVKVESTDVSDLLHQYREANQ

SMILES	IC50 [1] [nM]	IC50 (MCF7) [nM]	IC50 (MDA-MB-231) [nM]	IC50 (RPMI-8226) [nM]	inhibition [2]	IC50 [3] [nM]	IC50 [4] [nM]	IC50 [5] [nM]	IC50 [6] [nM]
CC[C@H](C)[C@@H]1C(=O)O[C@H]1C(=O)N[C@H](C(=O)N[C@@H](CC(C)C)C(=O)OCc1ccccc1)C(C)C	7.7	332	219	286	Active				
CC[C@H](C)[C@@H]1C(=O)O[C@H]1C(=O)N[C@H](C(=O)N[C@H](C(=O)OCc1ccccc1)C(C)(C)C)C(C)(C)C	35.9	1900	673	1220					
CC(C)[C@H](NC(=O)[C@@H]1OC(=O)[C@H]1C1CCC1)C(=O)N[C@H](C(=O)OCc1ccccc1)C(C)C	13.2	> 50000	> 50000	37200	inactive				
CC(C)C[C@H](NC(=O)[C@H](CCc1ccccc1)NC(=O)CN1CCOCC1)C(=O)N[C@@H](Cc1ccccc1)C(=O)N[C@@H](CC(C)C)C(=O)[C@@]1(C)CO1 [CARFILZOMIB]		4.1	4.4	6.7		> 1000	> 1000		
CC[C@H](C)[C@@H]1C(=O)O[C@H]1C(=O)N[C@H](C(=O)N[C@H](C(=O)OCC1CCCCC1)C(C)C)C(C)C	18.7	4620	3220	303					
C=CCOC(=O)[C@@H](NC(=O)[C@@H](NC(=O)[C@@H]1OC(=O)[C@H]1[C@@H](C)CC)C(C)C)C(C)C	9.4	353	275	88		779	> 10000	19.5	41.2
CC[C@H](C)[C@@H]1C(=O)O[C@H]1C(=O)N[C@H](C(=O)N[C@H](C(=O)OCc1ccccc1)C(C)C)C(C)(C)C	22.8	2290	699	748	Active				
CC[C@H](C)[C@@H]1C(=O)O[C@H]1C(=O)N[C@@H](Cc1ccccc1)C(=O)N[C@H](C(=O)OCc1ccccc1)C(C)C	7.8	6940	3760	2610	Active				
CC[C@H](C)[C@@H]1C(=O)O[C@H]1C(=O)NCC(=O)N[C@H](C(=O)OCc1ccccc1)C(C)C	2.7	2080	678	762	Active				
CC[C@H](C)[C@@H]1C(=O)O[C@H]1C(=O)N[C@H](C(=O)N[C@H](C(=O)OCc1ccc(Cl)cc1)C(C)C)C(C)C	8.2	918	312	85					
CC[C@H](C)[C@@H]1C(=O)O[C@H]1C(=O)N[C@@H](Cc1ccccc1)C(=O)N[C@@H](Cc1ccccc1)C(=O)OCc1ccccc1	11.6	6250	5210	1180					
C=CCCOC(=O)[C@@H](NC(=O)[C@@H](NC(=O)[C@@H]1OC(=O)[C@H]1[C@@H](C)CC)C(C)C)C(C)C	6.6	523	341	272					
CC(C)C[C@@H]1C(=O)O[C@H]1C(=O)N[C@H](C(=O)N[C@H](C(=O)OCc1ccccc1)C(C)C)C(C)C	19.7	55300	30300	33500	inactive				
CC[C@H](C)[C@@H]1C(=O)O[C@H]1C(=O)N[C@H](C(=O)N[C@H](C(=O)NCc1ccccc1)C(C)C)C(C)C	3.6	892	885	320		1380	2920	5.4	
CC[C@H](C)[C@@H]1C(=O)O[C@H]1C(=O)N[C@H](C(=O)N[C@H](C(=O)OC)C(C)C)C(C)C	15.9	427	312	268					
CC[C@H](C)[C@@H]1C(=O)O[C@H]1C(=O)N[C@H](C(=O)N[C@@H](Cc1ccccc1)C(=O)OCc1ccccc1)C(C)C	5.7	2750	3350	1100					
CC(C)[C@H](NC(=O)[C@@H]1OC(=O)[C@H]1C1CCCC1)C(=O)N[C@H](C(=O)OCc1ccccc1)C(C)C	12.9	50600	28200	2350	inactive				
CC[C@H](C)[C@@H]1C(=O)O[C@H]1C(=O)N[C@H](C(=O)N[C@H](C(=O)OCc1ccc(OC)cc1)C(C)C)C(C)C	10.2	854	280	114					
CC[C@H](C)[C@@H]1C(=O)O[C@H]1C(=O)N[C@H](C(=O)N[C@H](C(=O)OCC(C)C)C(C)C)C(C)C	8.8	664	317	95					
CC(C)[C@H](NC(=O)[C@@H]1OC(=O)[C@H]1C1CC1)C(=O)N[C@H](C(=O)OCc1ccccc1)C(C)C	7.6	> 100000	> 100000	73900	inactive				
CC[C@H](C)[C@@H]1C(=O)O[C@H]1C(=O)N[C@@H](COCc1ccccc1)C(=O)N[C@H](C(=O)OCc1ccccc1)C(C)C	7.7	3450	2860	1710	Active				
CC[C@H](C)[C@@H]1C(=O)O[C@H]1C(=O)N[C@H](C(=O)N[C@H](C(=O)OCc1ccccc1)C(C)(C)C)C(C)C	9.8	1140	1910	1750	inactive				
CC[C@H](C)[C@@H]1C(=O)O[C@H]1C(=O)N[C@@H](CC(C)C)C(=O)N[C@H](C(=O)OCc1ccccc1)C(C)C	5	2460	1450	2240	Active				
